These results are taken from ChEMBL document CHEMBL5244226, “Cyathane Diterpenes from Cultures of the Bird's Nest Fungus Cyathus hookeri and Their Neurotrophic and Anti-neuroinflammatory Activities” (J Nat Prod, 2019).

Calls of active or inactive are those of the source. The rule behind the calls is not given here.

For one data set, the system named is BV-2. The experiment in a line: Antineuroinflammatory activity in mouse BV-2 cells assessed as inhibition of LPS-induced NO production measured after 24 hrs by Griess reagent based assay. The format is functional, cell-based. The following applies: BV-2, 24 h. In outline: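 BV-2 murine microglia in DMEM with 10% heat-inactivated FBS, seeded 2 × 10^4/well and grown 24 h at 37 °C. Then co-treated 24 h with LPS (E. coli 0111:B4, 1 μg/mL) plus test agent in DMSO. Controls were DMSO+LPS and quercetin. Supernatant nitrite by Griess reaction, A540, against a sodium nitrite standard curve. IC50 is the concentration halving NO output.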
In general terms: Griess reagent forms a coloured azo dye with nitrite.

The subject of data set [1] is PC-12. Nature of the data set: Neurotrophic activity in rat PC-12 cells assessed as induction of NGF-mediated neurite outgrowth at 10 uM measured after 48 hrs by microscopic analysis. The data set is classed as functional, cell-based. In outline:
(§1)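 PC-12 cells (rat) grown in DMEM with 10% heat-inactivated horse serum and 5% FBS at 37 °C, 5% CO2. Plated 1 × 10^4/well on poly-L-lysine for 24 h, then 14 h in low-serum medium (2% HS, 1% FBS). Treated 48 h with compound (DMSO) plus NGF 20 ng/mL; NGF alone as positive control. Triplicate wells, 10 random phase-contrast fields per well, ≥100 cells per field. Neurite-bearing cells counted as percentage of total.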

The subject of data set [2] is PC-12. The experiment in a line: Cytotoxicity against rat PC-12 cells at 10 uM. Particulars: pc-12, 10 µM. The format is toxicity, cell-based.
Data set [3] has as its system PC-12. Nature of the data set: Neurotrophic activity in rat PC-12 cells assessed as induction of NGF-mediated neurite outgrowth by measuring neurite bearing cells at 5 uM measured after 48 hrs by microscopic analysis (reference value: 15.7 +/- 0.1%). The data set is classed as functional. In outline:
as §1

The test system of data set [4] is PC-12. The experiment in a line: Neurotrophic activity in rat PC-12 cells assessed as induction of NGF-mediated neurite outgrowth by measuring neurite bearing cells at 10 uM measured after 48 hrs by microscopic analysis (reference value: 15.7 +/- 0.1%). The format is functional. An outline of the steps:
as §1

With `CC(C)C1=C2[C@H]3CC=C(C=O)CC(=O)[C@]3(C)CC[C@@]2(C)CC1`, the IC50 (usually the concentration that inhibits the measured activity by half) in the data set with BV-2 was found to be 10.9 µM. Besides, the outcome in the data set with PC-12 [1] was Active.
The like results for `CC(C)C1=C2[C@H]3C[C@H]4O[C@](O)(C=C4C4O[C@@H](C)[C@@H](C)O4)[C@]3(C)CC[C@@]2(C)CC1` (some centres not stated) were, in that order, 12 µM and “Active”.
The like results for `CC1=C[C@H](O)[C@]2(C)CC[C@@]3(C)CCC(C(C)C)=C3[C@H]2CC1` were, in that order, 32.8 µM and “Active”.
Consider `CO[C@H]1C[C@@H]2C3=C(C(C)C)CC[C@]3(C)CC[C@@]2(C)[C@@H](O)C=C1C=O`, for which the IC50 in the data set with BV-2 turned out to be 6.9 µM. Besides, the Activity entry in the data set with PC-12 [2] is reported as “Toxic”.
As for `CC(C)C1=C2[C@H]3C[C@H]4O[C@](O)([C@H](O)[C@@H]4CO)[C@]3(C)CC[C@@]2(C)CC1`, the IC50 in the data set with BV-2 is greater than 50 µM. In addition, the result in the data set with PC-12 [1] was Active.
The like results for `CC(C)C1=C2[C@H]3C[C@H]4O[C@](O)([C@H](O)[C@H]4CO)[C@]3(C)CC[C@@]2(C)CC1` were, in that order, greater than 50 µM and “Active”.
On to `CC(C)C1=C2[C@H]3C[C@H]4O[C@](O)(C=C4C(=O)O)[C@]3(C)CC[C@@]2(C)CC1`, for which, in the data set on BV-2, the IC50 is greater than 50 µM. The result in the data set on PC-12 [1] was Active.
On to `CC1=CC(=O)[C@]2(C)CC[C@@]3(C)CCC(C(C)C)=C3[C@H]2CC1`, for which the IC50 in the data set on BV-2 turned out to be 27.8 µM. Moreover, in the data set on PC-12 [1], the result was Active.
Take `CC(C)C1=C2[C@H]3C[C@H]4O[C@](O)(C=C4COC(=O)C(C)O)[C@]3(C)CC[C@@]2(C)CC1` (some centres not stated): in the data set with BV-2, the IC50 was 27.3 µM. Also, the outcome in the data set with PC-12 [1] was Active. The Activity is reported as 28.1% in the data set on PC-12 [3] and 32% in the data set with PC-12 [4].
For the molecule `CC(C)C1=C2[C@H]3C[C@H]4O[C@](O)([C@H](O)[C@@H]4C4O[C@@H](C)[C@@H](C)O4)[C@]3(C)CC[C@@]2(C)CC1` (some centres not stated), the IC50 with BV-2 came out at 15.5 µM. In addition, in the data set with PC-12 [1], the result was Active.
The like results for `CC(C)[C@]12CC[C@]3(C)CC[C@@]4(C)C(=O)C=C(CO)[C@H](O)C[C@@H]4[C@@]31O2` were, in that order, greater than 50 µM and “Active”.
Consider `CO[C@@H]1C(C=O)=CC[C@@H]2C3=C(C(C)C)CC[C@]3(C)CC[C@@]2(C)[C@H]1O`, for which the IC50 with BV-2 is 9.1 µM. In the data set on PC-12 [2], the Activity result is “Toxic”.
As to `CO[C@H]1C(=O)[C@]2(C)CC[C@@]3(C)CCC(C(C)C)=C3[C@H]2CC=C1C=O`, the IC50 in the data set with BV-2 is 19.7 µM. Further, the outcome with PC-12 [1] was Active.
The like results for `COC(OC)C1=C[C@H](O)[C@]2(C)CC[C@@]3(C)CCC(C(C)C)=C3[C@H]2C[C@H]1OC` were, in that order, 36.8 µM and “Active”.
Consider `CC(C)C1=C2[C@H]3C[C@@H](O)C(CO)=C[C@H](O)[C@]3(C)CC[C@@]2(C)CC1`, for which the IC50 with BV-2 was 22.1 µM. The result in the data set on PC-12 [1] was Active.
